Screening data deposited in PubChem by several laboratories.
Compounds with a hit are over-represented: about 1.8% of the library has one in this group of screens.
TDP2 absorb: blocks human TDP2 phosphodiesterase activity; O95551; recombinant TDP2, T5PNP hydrolysis, p-nitrophenol absorbance 415 nm; inhibition, % at 12.8 µM; 370,000 compounds, 0.34% hits;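 active means inhibition above the mean of all tested compounds plus 3 SD, set per campaign, cut at about 25% in these data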
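Evaluation: % inhibition relative to enzyme-containing and enzyme-free wells. Material: recombinant human TDP2. Benchmarks: enzyme-free and DMSO wells. Timing: enzyme reaction with compound for 2 h at 37 °C. Compound dosing: 12.8 µM only. Measured by: p-Nitrophenol epi absorbance. Reagent: T5PNP substrate at 5 mM, a TopII-DNA adduct mimic. Replication: single well per compound.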
LEDGF integ inh: blocks HIV-1 LEDGF/p75-dependent DNA integration. TR-FRET IN-LEDGF/p75 DNA integration, Eu/Cy5. inhibition, % at 3.7 µM. 370,000 compounds, 0.64% hits;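 active means inhibition above the screen-wide mean plus 3 SD, cut at about 13% in these data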;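 further: signal is the Cy5 over europium emission ratio at 671 and 618 nm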
CASP6 VEID inh: blocks human caspase-6 cleavage activity. purified caspase-6, Z-VEID-R110 cleavage fluorescence. inhibition, % at 12.5 µM. 350,000 compounds, 0.53% hits. P55212. AID 686996;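 active means mean inhibition across replicates at least about 35%, with every replicate also reaching that limit, limit read from the data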
UHRF1 binding: UHRF1 methyl-DNA binding inhibition; AID 687016; Q96T88; UHRF1 binding to methylated oligo, TR-FRET; 370,000 compounds, 0.75% hits; inhibition, % at 4.4 µM; in the data active means inhibition above about 21%;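 further: UHRF1 SRA domain binding a hemimethylated CpG hairpin DNA probe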
Target sequence (Q96T88 whole entry, looked up, the tested form may be a part): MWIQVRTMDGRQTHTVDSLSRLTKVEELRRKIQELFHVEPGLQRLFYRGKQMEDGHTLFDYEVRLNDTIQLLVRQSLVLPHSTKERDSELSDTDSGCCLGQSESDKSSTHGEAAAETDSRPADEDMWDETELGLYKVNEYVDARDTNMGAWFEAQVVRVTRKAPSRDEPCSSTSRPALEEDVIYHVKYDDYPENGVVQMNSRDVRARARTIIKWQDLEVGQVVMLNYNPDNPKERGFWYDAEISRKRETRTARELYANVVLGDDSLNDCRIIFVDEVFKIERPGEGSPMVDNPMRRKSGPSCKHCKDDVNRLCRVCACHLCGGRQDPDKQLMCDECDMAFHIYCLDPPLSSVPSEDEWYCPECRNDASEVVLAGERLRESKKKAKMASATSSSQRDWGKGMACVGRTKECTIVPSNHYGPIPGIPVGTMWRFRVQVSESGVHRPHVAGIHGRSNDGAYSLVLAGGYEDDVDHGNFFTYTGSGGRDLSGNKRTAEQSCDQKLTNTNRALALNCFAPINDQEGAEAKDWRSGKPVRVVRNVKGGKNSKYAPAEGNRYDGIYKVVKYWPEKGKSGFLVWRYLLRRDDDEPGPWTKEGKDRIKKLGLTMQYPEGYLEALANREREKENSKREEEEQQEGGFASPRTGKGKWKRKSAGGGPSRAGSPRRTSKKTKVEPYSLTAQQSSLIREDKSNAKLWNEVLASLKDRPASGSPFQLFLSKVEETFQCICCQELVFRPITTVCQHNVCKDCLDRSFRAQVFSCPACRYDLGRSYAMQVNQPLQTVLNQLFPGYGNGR
NSD2 HMT inh: NSD2 (human) methyltransferase inhibition; O96028; NSD2 peptide methylation, AlphaScreen, 120 min; inhibition, % at 12.5 µM; 310,000 compounds, 0.54% hits; AID 743445; in the data active means inhibition above about 50%
MBD2 DNA inh: MBD2-methylated oligo binding inhibition | 370,000 compounds, 0.31% hits | AID 686964 | Q9UBB5 | TR-FRET, MBD2 binding to methylated oligonucleotide | inhibition, % at 4.4 µM; in the data active means inhibition above about 13%
A number is an active result.

Cc1ccc(-c2nnc3ccc(SCC(=O)NCc4ccco4)nn23)cc1 was read as TDP2 absorb inactive, LEDGF integ inh inactive, UHRF1 binding 21.7 and MBD2 DNA inh inactive.
`O=C(c1ccc(Cl)c(S(=O)(=O)NCc2ccccc2)c1)N1CCN(c2ccccn2)CC1` gave CASP6 VEID inh inactive and NSD2 HMT inh inactive.
`O=C(O)CCC(=O)Nc1sc2c(c1C(=O)Nc1ccccc1)CCCCC2` gave TDP2 absorb inactive, LEDGF integ inh inactive, CASP6 VEID inh 47.0, UHRF1 binding inactive, NSD2 HMT inh inactive and MBD2 DNA inh inactive.
For C[C@@H]1CN([C@@H](C)CO)C(=O)c2cc(NS(=O)(=O)c3cn(C)cn3)ccc2O[C@@H]1CN(C)C(=O)Nc1ccc(C(F)(F)F)cc1 the results were CASP6 VEID inh inactive.
For CCCC#Cc1cnc2c(c1)C(=O)N([C@@H](C)CO)C[C@@H](C)[C@H](CN(C)C(=O)c1cnccn1)O2 the results were CASP6 VEID inh inactive.
Cc1ccc(S(=O)(=O)N(C)C[C@H]2Oc3ncc(-c4ccccc4)cc3C(=O)N([C@@H](C)CO)C[C@H]2C)cc1 was read as CASP6 VEID inh inactive.
`CCCCNCC(O)(c1ccc(Cl)cc1)c1ccc(Cl)cc1` gave TDP2 absorb inactive, LEDGF integ inh inactive, CASP6 VEID inh inactive, UHRF1 binding 57, NSD2 HMT inh inactive and MBD2 DNA inh inactive.
`CC1NC(=O)NC1CCCCCC(=O)NCCc1ccccc1` (centres undefined) gave TDP2 absorb inactive, LEDGF integ inh 78, CASP6 VEID inh inactive, UHRF1 binding inactive and MBD2 DNA inh inactive.
Screening Cc1ccc(NC(=O)CCCN2C(=S)NC(C)(C)CC2C)cc1 (centres undefined) returned TDP2 absorb inactive, LEDGF integ inh inactive, CASP6 VEID inh inactive, UHRF1 binding inactive, NSD2 HMT inh inactive and MBD2 DNA inh inactive.
OC(C#CCN1CCCC1)(c1ccccc1)c1cccnc1 (centres undefined) was read as TDP2 absorb inactive, LEDGF integ inh inactive, CASP6 VEID inh inactive, UHRF1 binding 21.5 and MBD2 DNA inh inactive.
O=C(CCc1nnc2ccc(N3CCCCC3)nn12)NCc1ccco1 was read as TDP2 absorb inactive, LEDGF integ inh inactive, CASP6 VEID inh inactive, UHRF1 binding 25, NSD2 HMT inh inactive and MBD2 DNA inh inactive.
For O=C(N/N=C/c1cccnc1)c1cc(-c2cccs2)nc2ccccc12 the results were TDP2 absorb inactive, LEDGF integ inh inactive, UHRF1 binding inactive, NSD2 HMT inh inactive and MBD2 DNA inh inactive.
Screening O=C(N[C@H]1CC[C@H](CCNS(=O)(=O)c2ccc(Cl)cc2)O[C@@H]1CO)c1cccc(F)c1 returned TDP2 absorb inactive, LEDGF integ inh inactive, CASP6 VEID inh inactive, UHRF1 binding 23 and MBD2 DNA inh inactive.
Nc1ccc(C(=O)OCC(=O)Nc2cc([N+](=O)[O-])ccc2F)cc1 was read as TDP2 absorb inactive, LEDGF integ inh inactive, CASP6 VEID inh inactive, UHRF1 binding 42, NSD2 HMT inh inactive and MBD2 DNA inh inactive.
O=C(NCc1ccc2c(c1)OCO2)c1ccc(CN2CCc3ccccc3C2)cc1 was read as TDP2 absorb inactive, LEDGF integ inh inactive, UHRF1 binding inactive, NSD2 HMT inh inactive and MBD2 DNA inh inactive.
For O=C(NC1C(=O)NNC1c1ccc(Cl)cc1)c1ccc(F)cc1 (centres undefined) the results were TDP2 absorb inactive, LEDGF integ inh inactive, CASP6 VEID inh inactive, UHRF1 binding inactive, NSD2 HMT inh inactive and MBD2 DNA inh inactive.
`Cc1cc(C)c(OCCN2C(=O)NC(C)(C)C2=O)c(Cl)c1` gave TDP2 absorb inactive, LEDGF integ inh inactive, UHRF1 binding inactive, NSD2 HMT inh inactive and MBD2 DNA inh inactive.
O=C(O)c1ccccc1C(=O)c1ccc(Cl)cc1 was read as TDP2 absorb inactive, LEDGF integ inh inactive, CASP6 VEID inh inactive, UHRF1 binding inactive, NSD2 HMT inh inactive and MBD2 DNA inh inactive.
`Cc1nn(-c2ccccc2)c2c1P(=O)(O)/C(=C1\N(C)c3ccccc3C1(C)C)C=N2` gave TDP2 absorb inactive, LEDGF integ inh inactive, CASP6 VEID inh 39.7, UHRF1 binding inactive, NSD2 HMT inh inactive and MBD2 DNA inh inactive.
`CC(NCC1COc2ccccc2O1)C(=O)NCc1ccccc1` (centres undefined) gave TDP2 absorb inactive, LEDGF integ inh inactive, CASP6 VEID inh inactive, UHRF1 binding 25, NSD2 HMT inh inactive and MBD2 DNA inh inactive.
`C[C@H]1CN([C@@H](C)CO)C(=O)c2cc(-c3ccccc3)cnc2O[C@@H]1CN(C)C(=O)Cc1cccnc1` gave CASP6 VEID inh inactive.
Screening Cc1ccc(C(=O)CCC(=O)Nc2ccc(C)cn2)cc1 returned TDP2 absorb inactive, LEDGF integ inh inactive, CASP6 VEID inh inactive, UHRF1 binding 29, NSD2 HMT inh inactive and MBD2 DNA inh inactive.
Screening O=C(COC(=O)c1ccc([N+](=O)[O-])o1)NCc1ccc(F)cc1 returned TDP2 absorb inactive, LEDGF integ inh inactive, CASP6 VEID inh 52, UHRF1 binding inactive, NSD2 HMT inh inactive and MBD2 DNA inh inactive.
For N=C1/C(=C/c2ccc(Br)o2)C(=O)N=C2SC(CC(=O)N3CCCC3)=NN12 the results were TDP2 absorb inactive, LEDGF integ inh 16, CASP6 VEID inh inactive, UHRF1 binding inactive, NSD2 HMT inh inactive and MBD2 DNA inh inactive.
`O=C(C[C@H]1CC[C@H](NC(=O)C2CCOCC2)[C@@H](CO)O1)Nc1ccc(-c2ccccc2)cc1` gave CASP6 VEID inh inactive.
Screening CS(=O)(=O)N1CCC(C(=O)Nc2ccccc2)CC1 returned TDP2 absorb inactive, LEDGF integ inh inactive, UHRF1 binding inactive, NSD2 HMT inh inactive and MBD2 DNA inh inactive.
Cc1ccc(S(=O)(=O)N(C)C[C@@H]2Oc3c(NS(=O)(=O)c4ccc(Cl)cc4)cccc3C(=O)N([C@H](C)CO)C[C@@H]2C)cc1 was read as CASP6 VEID inh inactive.
Cc1cccn2c(=O)c(/C=C(\C#N)S(=O)(=O)c3ccccc3)c(N3CCC(C(N)=O)CC3)nc12 was read as TDP2 absorb inactive, LEDGF integ inh inactive, UHRF1 binding inactive, NSD2 HMT inh inactive and MBD2 DNA inh inactive.
CCCCc1c(C)nc2cc(-c3ccco3)[nH]n2c1=O was read as TDP2 absorb inactive, LEDGF integ inh inactive, CASP6 VEID inh inactive, UHRF1 binding inactive, NSD2 HMT inh inactive and MBD2 DNA inh inactive.
Screening CN(C)C(=O)c1cn(-c2ccccc2)nc1-c1cccs1 returned TDP2 absorb inactive, LEDGF integ inh 17.3, UHRF1 binding inactive, NSD2 HMT inh inactive and MBD2 DNA inh inactive.
`NC(CO)C(=O)NNCc1ccc(O)c(O)c1O` (centres undefined) gave TDP2 absorb inactive, LEDGF integ inh 43, CASP6 VEID inh inactive, UHRF1 binding inactive and MBD2 DNA inh inactive.
For COCC#Cc1cnc2c(c1)C(=O)N([C@@H](C)CO)C[C@H](C)[C@@H](CN(C)C(=O)c1ccc3c(c1)OCO3)O2 the results were CASP6 VEID inh inactive.
COc1ccc(-c2cc3ccc(OCC(C)=O)cc3oc2=O)cc1 was read as TDP2 absorb inactive, LEDGF integ inh inactive, CASP6 VEID inh inactive, UHRF1 binding 23, NSD2 HMT inh inactive and MBD2 DNA inh inactive.
